PMC5543507 (Cancer Science, 2017)
Where “and” joins values, the source holds several entries; their conditions need not be identical. Equal entries are not always repeated. Marks after values point to notes of the source that are not given here.

Columns and labels:
[1] = test system: SMO; conditions: preclinical studies; cited from earlier work
[2] = test system: Japanese patients with select advanced hematologic malignancies; assay: Safety: adverse events and dose-limiting toxicities, phase I trial of glasdegib; assay type: in vivo
Procedure, shortened: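 Once-daily oral dosing at 25, 50 or 100 mg followed a 3 + 3 design. AEs, serious AEs and laboratory tests were monitored until 28 days after the last dose or until drug-related toxicities resolved, graded by NCI CTCAE v4.0. DLT window: Day −5 to Cycle 1 Day 28. DLTs: grade ≥3 nonhematologic toxicity; myelosuppression lasting ≥42 days; grade ≥3 QTc prolongation (≥501 ms).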

[3] = Plasma pharmacokinetics after single and multiple oral doses; assay type: in vivo, Japanese patients; conditions: for half-life / AUC(0-inf) / Tmax / Vd/F: human, plasma; for C trough: multiple dose, Cycle 1/Day 21; for C trough / CL/F: geometric mean (geometric %CV); for CL/F: single dose
Procedure, shortened: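 Dosing was oral, once daily, at 25, 50 or 100 mg (3 + 3 design), with a single lead-in dose on Day −5. Serial blood was drawn on Day −5 and on Cycle 1 Days 1, 8, 15 and 21, then on Day 1 of later cycles. Plasma drug was assayed by a validated method (LLOQ 3.00 ng/mL). Cmax, Tmax and AUC came from noncompartmental analysis.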

[4] = test system: select advanced hematologic malignancies; assay: Preliminary clinical activity by disease-specific response criteria; assay type: in vivo, Japanese patients
Procedure, shortened: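 Patients aged ≥20 years had refractory, resistant or intolerant MDS, MF, CMML, CML or AML. They took oral test compound once daily at 25, 50 or 100 mg in 28-day cycles, after a lead-in dose on Day −5. Response was judged by disease-specific criteria and summarised with descriptive statistics.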

[5] = test system: solid tumors; conditions: glasdegib monotherapy; cited from earlier work
[6] = test system: hematologic malignancies; conditions: cited from earlier work
[7] = 5–600 mg dose range; cited from earlier work
[8] = test system: GLI1 expression; conditions: advanced solid tumors; 80–640 mg; cited from earlier work
[9] = test system: patients with select advanced myeloid malignancies and solid tumors; conditions: phase I dose-escalation study, United States and Italy; cited from earlier work
[10] = test system: leukemic stem cell (LSC) burden in xenograft models; conditions: cited from earlier work
[11] = test system: GLI1 expression; assay: GLI1 expression in normal skin biopsies; assay type: in vivo, Japanese patients; conditions: for Downregulation of GLI1 expression from skin biopsies: steady state (Cycle 1 Day 21 vs screening)
Procedure, shortened: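 Adults with advanced hematologic malignancies received once-daily oral test compound at 25, 50 or 100 mg in 28-day cycles, after a single lead-in dose on Day −5. Normal skin biopsies were taken at screening and on Cycle 1 Day 21. Expression of Hh pathway-regulated genes was measured relative to baseline, matched to PK sampling where possible, and summarised graphically and descriptively.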

## CN1CC[C@@H](NC(=O)Nc2ccc(C#N)cc2)C[C@@H]1c1nc2ccccc2[nH]1 [glasdegib]
[1]
  Inhibition of SMO in vitro: inhibited SMO in vitro
[2]; 50 mg group
  Permanent discontinuation of treatment due to AE: 3 patients
[2]; 100 mg group
  Permanent discontinuation of treatment due to AE: 1 patient
[2]; 9 of 13 patients with treatment-related AE
  Severity of treatment-emergent, treatment-related AE: 1–3 grade
[2]; 13 patients, 8%
  Leukopenia, grade 4 treatment-emergent AE: 1 n
  Neutropenia, grade 4 treatment-emergent AE: 1 n
  Reduced platelet count, grade 4 treatment-emergent AE: 1 n
  Thrombocytopenia, grade 4 treatment-emergent AE: 1 n
[2]; 13 patients, 15%
  Anemia, grade 3 treatment-emergent all-causality AE: 2 n
  Hypokalemia, grade 3 treatment-emergent all-causality AE: 2 n
  Thrombocytopenia, grade 3 treatment-emergent all-causality AE: 2 n
[2]; 13 patients, 23%, grade 1 muscle cramp, grade 1 dysgeusia, grade 1–3 pyrexia
  Treatment temporarily discontinued or dose reduced due to a treatment-related AE: 3 patients
[2]; 13 patients, 25, 50 and 100 mg q.d., Day −5 to Day 28 of Cycle 1
  First-cycle dose-limiting toxicities (DLT): No DLT were observed
[2]; 50-mg group
  Temporary discontinuations for an all-cause AE: 1 patient
[2]; 100-mg group, 23%
  Temporary discontinuations for an all-cause AE: 3 patients
[2]; N = 13
  Grade 4 or 5 treatment-related adverse events: No grade 4 or 5 treatment‐related adverse events were reported in this study.
  Pyrexia, grade 3 treatment-related: a One patient experienced grade 3 treatment‐related pyrexia.
[2]; N = 13, 25, 50 and 100 mg q.d. oral pooled
  Any adverse event, treatment-emergent all-causality, all grades: 13 (100.0) n (%)
[2]; N = 13, all doses pooled
  Alopecia, all-causality, all grades: 4 (30.8) n (%)
  Alopecia, all-causality, ≥Grade 3: 0 n (%)
  Alopecia, treatment-related, Grade 3: 0 n (%)
  Alopecia, treatment-related, all grades: 4 (30.8) n (%)
  Any adverse event, treatment-emergent all-causality, ≥Grade 3: 7 (53.8) n (%)
  Any adverse event, treatment-emergent treatment-related, all grades: 9 n (%) and 9 (69.2) n (%)
  Any adverse event, treatment-related, Grade 3: 1 (7.7) ^a n (%)
  Blood creatinine phosphokinase increased, all-causality, all grades: 3 (23.1) n (%)
  Blood creatinine phosphokinase increased, all-causality, ≥Grade 3: 0 n (%)
  Blood creatinine phosphokinase increased, treatment-related, Grade 3: 0 n (%)
  Blood creatinine phosphokinase increased, treatment-related, all grades: 3 (23.1) n (%)
  Constipation, all-causality, all grades: 6 (46.2) n (%)
  Constipation, all-causality, ≥Grade 3: 0 n (%)
  Constipation, treatment-related, Grade 3: 0 n (%)
  Constipation, treatment-related, all grades: 3 (23.1) n (%)
  Decreased appetite, all-causality, all grades: 6 (46.2) n (%)
  Decreased appetite, all-causality, ≥Grade 3: 0 n (%)
  Decreased appetite, treatment-related, Grade 3: 0 n (%)
  Decreased appetite, treatment-related, all grades: 4 (30.8) n (%)
  Diarrhea, all-causality, all grades: 3 (23.1) n (%)
  Diarrhea, all-causality, ≥Grade 3: 0 n (%)
  Diarrhea, treatment-related, Grade 3: 0 n (%)
  Diarrhea, treatment-related, all grades: 3 (23.1) n (%)
  Dysgeusia, all-causality, all grades: 9 (69.2) n (%)
  Dysgeusia, all-causality, ≥Grade 3: 0 n (%)
  Dysgeusia, treatment-related, Grade 3: 0 n (%)
  Dysgeusia, treatment-related, all grades: 9 (69.2) n (%)
  Fatigue, all-causality, all grades: 3 (23.1) n (%)
  Fatigue, all-causality, ≥Grade 3: 0 n (%)
  Hypokalemia, all-causality, all grades: 3 (23.1) n (%)
  Hypokalemia, all-causality, ≥Grade 3: 2 (15.4) n (%)
  Muscle spasms, all-causality, all grades: 6 (46.2) n (%)
  Muscle spasms, all-causality, ≥Grade 3: 0 n (%)
  Muscle spasms, treatment-related, Grade 3: 0 n (%)
  Muscle spasms, treatment-related, all grades: 5 (38.5) n (%)
  Pyrexia, all-causality, all grades: 6 (46.2) n (%)
  Pyrexia, all-causality, ≥Grade 3: 1 (7.7) n (%)
  Thrombocytopenia, all-causality, all grades: 3 (23.1) n (%)
  Thrombocytopenia, all-causality, ≥Grade 3: 3 (23.1) n (%)
  Weight decreased, all-causality, all grades: 3 (23.1) n (%)
  Weight decreased, all-causality, ≥Grade 3: 0 n (%)
[2]; dose levels tested (25–100 mg)
  Overall safety and tolerability: safe and well tolerated
[2]; doses up to 100 mg q.d.
  Maximum tolerated dose: not reached
[3]; 25–100 mg
  Dose proportionality of maximum plasma concentration and exposure: broadly dose‐proportional
[3]; oral
  half-life: 20.7 ± 7.7 h
[3]; po, 25 mg
  AUC(0-inf): 3350 ng·h/mL
  Tmax: 2 h
  Vd/F: 165 L
  half-life: 15.3 h
[3]; po, 50 mg
  AUC(0-inf): 9590 ng·h/mL
  Tmax: 4 h
  Vd/F: 225 L
  half-life: 30.3 h
[3]; po, 100 mg
  AUC(0-inf): 13100 ng·h/mL
  Tmax: 2 h
  Vd/F: 184 L
  half-life: 17.1 h
[3]; 50 mg q.d.
  C trough: 240 (37) ng/mL
[3]; 100 mg q.d.
  C trough: 343 (35) ng/mL
[3]; 25 mg oral
  CL/F: 7.47 (68) L/h
[3]; 50 mg oral
  CL/F: 5.22 (64) L/h
[3]; 100 mg oral
  CL/F: 7.63 (20) L/h
[4]; 25 mg
  AML patients achieving stable disease: 1 patients
  MDS patients achieving stable disease: 1
[4]; 50 mg
  AML patients achieving stable disease: 1 patients
[4]; 100 mg
  MDS patients achieving stable disease: 1
[4]; 100-mg group
  AML patients achieving stable disease: 2 patients
[4]; 100-mg group, 8% of 13
  AML patients with morphological complete remission as best response: 1 patient
[4]; all dose groups, 31%
  AML patients achieving stable disease: Four
[5]
  Patients with prolonged (≥6 months) stabilization of disease: 13%
  Patients with stable disease: 35%
[6]; European and American patients with hematologic malignancies
  Patients with some suggestion of clinical activity: 23 of 47
[6]; phase I dose-escalation study, United States and Italy
  Patients with preliminary clinical activity: approximately half
[7]
  Dose proportionality of pharmacokinetics: dose‐proportional
[8]
  Downregulation of GLI1 expression in surrogate tissue: > 80%
[9]
  Tolerability: well tolerated
[10]; preclinical studies
  Antitumor activity in vivo: significant antitumor activity
[10]; xenograft models
  Leukemic stem cell (LSC) burden: significant reduction
[11]; 50 mg group
  Downregulation of GLI1 expression from skin biopsies: > 80%
[11]; 100 mg group
  Downregulation of GLI1 expression from skin biopsies: > 80%
[11]; steady state, 25-mg group
  Marked downregulation of GLI1 expression from skin biopsies: not observed
